Most compounds without a hit are left out; they make up all but 12% or so of the library.
ROMK primary: modulates human ROMK potassium channel activity | 130,000 tested, 2% active | Tet-inducible ROMK, thallium flux fluorescence; actives lie on both sides | B-score at 10 µM | P48048;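 active = signal ratio slope over the read window, or its plate-corrected B-score, at least 3 SD from the plate mean, either direction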;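 note: B-score of the F/F0 ratio slope over 7 to 12 s after thallium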
Target sequence (P48048 whole entry, looked up): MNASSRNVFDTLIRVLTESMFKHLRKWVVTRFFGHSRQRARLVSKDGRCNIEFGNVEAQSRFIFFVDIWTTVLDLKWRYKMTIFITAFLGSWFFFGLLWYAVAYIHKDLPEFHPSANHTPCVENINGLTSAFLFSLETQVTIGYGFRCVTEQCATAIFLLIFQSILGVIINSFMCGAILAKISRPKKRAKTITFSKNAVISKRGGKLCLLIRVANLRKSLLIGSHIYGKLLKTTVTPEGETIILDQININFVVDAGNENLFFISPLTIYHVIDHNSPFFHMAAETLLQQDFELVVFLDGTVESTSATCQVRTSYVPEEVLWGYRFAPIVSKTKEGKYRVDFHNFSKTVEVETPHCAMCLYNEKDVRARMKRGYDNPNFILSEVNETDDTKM
L major viab: inhibitors of Leishmania major promastigote growth | Leishmania major promastigotes, resazurin fluorescence viability | inhibition, % at 10 µM | 200,000 tested, 9% active | AID 1063; in the data active = inhibition above about 50%;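 note: promastigotes grown with compound for 44 hours at 28 °C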
Diaph act CS: activates diaphorase or chemically reduces, flagging diaphorase assay artifacts; activation factor at 20 µM; Diaphorase/resazurin coupled assay, resorufin fluorescence, 16 min; hits give high values; 1 = vehicle wells, 0 = NADH-free wells; 190,000 tested, 0.005% active;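 active = diaphorase activity raised at least twofold by the compound at 20 µM; inactive = activation factor below 2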
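test system = bacterial diaphorase enzyme (C. kluyveri) | quantity = enzyme 0.07 U/mL final | reagent = NADH substrate 0.114 mM plus resazurin dye 0.1 mM, final | incubation = 16 min enzyme reaction, ambient temperature | buffer or medium = HEPES pH 7.4 buffer with MgCl2 and Tween 20 | signal = fluorescence of resorufin, 544 nm excitation, 590 nm emission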
Diaphorase inh: inhibits diaphorase or chemically oxidizes, flagging diaphorase assay artifacts; 190,000 tested, 0.69% active; inhibition, % at 20 µM; diaphorase resazurin-to-resorufin fluorescence, NADH, 16 min; bacterial (C. kluyveri) enzyme, not human;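 active = primary screen inhibition at 20 µM above a set limit, cut at about 50% in these data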;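 note: plate controls were DMSO with full reaction for no effect and wells lacking NADH for full effect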
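Test system: diaphorase enzyme from Clostridium kluyveri; amount: diaphorase at 0.14 U/mL in enzyme working solution; detection: fluorescence of resorufin formed from resazurin, Ex 544/Em 590 nm; times: reaction incubation of 16 min at room temperature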
WT yeast gro inh: growth inhibition of WT yeast, mitochondrial fusion screen; AID 1362; 190,000 tested, 2.1% active; mitochondrial fusion phenotypic screen, WT strain; inhibition, % at 10 µM; in the data active = inhibition above about 58%; tested in S. cerevisiae
KCC2 mod: KCC2 (human) Cl- transport modulation; Q9H2X9; B-score of Tl+ flux slope (higher = more flux/activation; lower = inhibition) at 10 µM; 190,000 tested, 2.2% active; KCC2 cells, thallium flux FluoZin-2 fluorescence;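 active = thallium flux slope and its plate-corrected score both differing from the plate sample mean at a set confidence after two filtering rounds, in either direction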;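 note: slope of fluorescence scaled to starting intensity during 10 to 20 s after thallium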
KCC2 sec1: confirmation of human KCC2 transport modulators | shares compounds with KCC2 mod | HEK293-KCC2, thallium flux, FluoZin2 fluorescence; hits give high values | normalised thallium flux (F/F0 slope) at 10 µM | 3,700 tested, 15% active;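 active = thallium flux slope above the same plate's solvent-only control mean plus 3 SD; inconclusive = the two replicate wells disagree; inactive = no significant difference from solvent-only control wells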
KCC2 bumet counter: bumetanide-insensitive thallium flux in KCC2 cells with ouabain, counter-screen; HEK293-KCC2 + bumetanide/ouabain, thallium flux FluoZin2; hits give high values; 3,700 tested, 49% active; shares compounds with KCC2 mod; normalized thallium flux at 10 µM; AID 1714;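 active = thallium entry rate above the same plate's blocked-transporter control wells by more than 3 SD; inconclusive = the two repeat wells disagree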;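 note: raw slope of fluorescence over initial fluorescence between 10 and 20 s after thallium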
KCC2 secondary2: confirmation of human KCC2 transport modulators. normalized thallium flux at 10 µM. 3,700 tested, 23% active. HEK293-KCC2, thallium flux FluoZin2 fluorescence; actives lie on both sides; F/F0 rise rate, 10–20 s post-thallium. shares compounds with KCC2 mod;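 active = thallium flux slope more than 3 SD above or below the plate's solvent-only control mean, mostly below; inconclusive = the two repeat wells disagreed; inactive = no significant shift from solvent-only controls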;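 note: raw slope with 0.1% DMSO as baseline and bumetanide as block control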
HEK293 Tl flux: counter-screen for KCC2 modulators: effect in parental HEK293 cells; shares compounds with KCC2 mod; thallium flux FluoZin2, ouabain; baseline-ratio fluorescence slope, 10–20 s after thallium; thallium flux rate (normalised fluorescence) at 10 µM; 3,700 tested, 46% active;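 active = thallium flux rate significantly above the same plate's solvent-only control wells, beyond their mean plus 3 SD; inconclusive = the two replicate wells gave conflicting results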
KCC2 retest ouab: confirmation of human KCC2 modulators with ouabain | shares compounds with KCC2 mod | HEK293-KCC2, thallium flux FluoZin2 fluorescence; bidirectional: low = inhibitor, high = activator | raw Tl+ flux slope (below DMSO = inhibition, above = activation) at 10 µM | 3,700 tested, 48% active | AID 1717;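 active = thallium flux slope beyond 3 SD from same-plate DMSO control mean in most replicates, usually higher, sometimes lower; inconclusive = repeat tests gave conflicting results; inactive = no significant difference from controls in most replicates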;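 note: slope of initial-normalized fluorescence between seconds 10 and 20 after thallium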
HEK counter2: parental HEK flux effect, counter-screen 2. thallium flux slope at 10 µM. shares compounds with KCC2 mod. 3,700 tested, 33% active. HEK293 parental, thallium flux FluoZin-2 fluorescence slope;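 active = thallium flux slope above the same plate's solvent-control mean plus 3 SD in both duplicate wells; inconclusive = duplicate wells that disagreed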;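 note: run without ouabain in cells lacking the KCC2 cotransporter; slope of fluorescence scaled to its starting value between 10 and 20 s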
Active calls of the source: *; ? = inconclusive; . = no result given.

SMILES | ROMK primary | L major viab | Diaph act CS | Diaphorase inh | WT yeast gro inh | KCC2 mod | KCC2 sec1 | KCC2 bumet counter | KCC2 secondary2 | HEK293 Tl flux | KCC2 retest ouab | HEK counter2
CCCCn1c(-c2csc(CCC)c2)n[nH]c1=S | -1.58 | -6.4 | 0.8 | 24.5 | 73.0* | 37.2* | ? | 0.0799* | 0.0442* | 0.0322* | 0.0408* | 0.0314*
CCOc1cccc(-c2nnc3sc(COc4ccc(Cl)cc4)nn23)c1 | . | -4.3 | 0.9 | 12.5 | -0.7 | -3.59* | 0.0185 | 0.00459 | 0.0282 | 0.00716 | 0.0143 | 0.0105
COc1ccc(CN2CCNC(=O)C2CC(=O)NCCSc2nccn2C)cc1OC (stereo not given) | 0.569 | -6.7 | 1 | 4.6 | 3.3 | 0.0116 | . | . | . | . | . | .
COc1ccc(CN(C)CC(=O)Nc2cccc(S(N)(=O)=O)c2)c(OC)c1OC | 1.08 | -4.9 | 0.9 | 12.3 | -33.0 | 0.29 | . | . | . | . | . | .
Cc1ccc(S(=O)(=O)N2CCC(C(=O)NNC(=O)c3ccncc3)CC2)cc1 | 0.86 | 2.5 | 0.9 | 10.4 | -3.9 | 1.5 | . | . | . | . | . | .
COc1ccc(-c2ccc(C#N)c(OC(=O)c3c(Cl)cccc3Cl)n2)cc1 | -1.23 | 6.7 | 0.8 | 15.6 | 22.2 | 0.166 | . | . | . | . | . | .
O=C(NNC(=O)c1cc(-c2ccccc2)nn1-c1ccccc1)c1ccccc1 | 0.0725 | 25.5 | 0.9 | 13.9 | -9.0 | 29.5* | 0.00592 | 0.104* | 0.0667* | 0.0665* | 0.0761* | 0.063*
O=C(NNc1nc(-c2ccccc2)cs1)c1ccccc1 | . | -0.8 | 1.1 | -10.0 | 3.6 | -5.89* | 0.0106 | ? | 0.025* | 0.00804 | 0.0145* | 0.0111
CC(=O)c1ccc(OCC(=O)NCC2(N3CCCCC3)CCCCC2)cc1 | . | . | . | . | . | 0.0249 | . | . | . | . | . | .
Cc1ccccc1Cn1nc(C)c(NC(=O)c2noc3c2CCc2ccccc2-3)c1C | . | 5.8 | 0.8 | 18.7 | 39.9 | -3.84* | 0.00848 | 0.00681 | 0.0329 | 0.0081 | 0.0193 | 0.0109
CCOC(=O)c1ccc(N2CN(C3CCCCC3)CNC2=S)cc1 | 0.295 | 8.9 | 0.9 | 8.3 | -8.2 | -0.0511 | 0.00733 | 0.00489 | 0.0302 | 0.00848 | 0.0186 | 0.0117
CCC1(c2ccc(Cl)cc2)NC(=S)N(c2ccc(C)c(C)c2)N1 (stereo not given) | . | . | . | . | . | 93.1* | 0.0496* | 0.12* | 0.0445* | 0.102* | 0.0871* | 0.0376*
C/C(=C\C(=O)c1ccc(Cl)s1)N(C)C | -0.512 | -2.0 | 1.1 | -12.6 | 5.0 | 3.78* | 0.0109 | 0.0143* | 0.0364 | ? | ? | 0.0107
CSc1nc2[nH]c3c(c2c2ncnn12)CCCC3 | 0.0356 | 27.1 | 0.8 | 15.3 | -5.8 | -0.0136 | 0.00879 | 0.00608 | 0.0315 | 0.00752 | 0.0192 | 0.0108
O=C(/C=C/c1ccc(Cl)c(Cl)c1)NC1=NCCS1 | 0.931 | -3.2 | 0.9 | 10.0 | 18.9 | -0.589 | . | . | . | . | . | .
COc1ccc(C(C)C)cc1S(=O)(=O)N1CC(C)OC(C)C1 (stereo not given) | -1.06 | 2.6 | 0.9 | 14.1 | -4.8 | . | . | . | . | . | . | .
CC(C)C(NC(=O)C1CCCCC1)C(=O)NC1CCN(Cc2ccccc2)CC1 (stereo not given) | 0.561 | 0.7 | 0.9 | 13.2 | -6.4 | . | . | . | . | . | . | .
CC1CC(C)CN(CCOc2ccccc2-c2ccccc2)C1 (stereo not given) | -2.1 | 31.9 | 0.8 | 22.9 | 22.9 | -0.0265 | . | . | . | . | . | .
C/C(CC(C)C)=N\Nc1ccc(S(N)(=O)=O)cc1[N+](=O)[O-] | -1.12 | 6.0 | 0.9 | 9.0 | 10.9 | 1.26 | . | . | . | . | . | .

Bioassay records (PubChem BioAssay)
